Values after ≈ are worked out from the molar mass of the structure shown.

Assay [1] concerns Mus musculus. The assay can be described thus: Compound was evaluated for protective dose against the Streptococcus pneumoniae SV-1 lethal infection following po administration. The following applies: read-out: PD50. It counts as functional. The essentials:
(§1)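 Female Charles River CD-1 mice (18–22 g) were challenged intraperitoneally with an estimated 100 median lethal dose in tryptic soy broth. Single doses, in a twofold rising series, were given at the same time as challenge: subcutaneously as aqueous solution, or orally by gavage in 5% gum acacia. Survival in groups of eight mice per dose gave PD50 (mg/kg) by log probit.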

Assay [2] relates to Mus musculus. The assay can be described thus: Compound was evaluated for protective dose against the […] UC-76 lethal infection following po administration in mouse. The assay is classed as functional. The following applies: read-out: PD50. The method, boiled down: (§2)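 Acute lethal systemic infection in female Charles River CD-1 mice (18–22 g), challenged intraperitoneally with an estimated 100 median lethal dose in 5% hog gastric mucin. Single doses in a twofold rising series were given with the challenge, sc as aqueous solution or po by gavage in 5% gum acacia. PD50 (mg/kg) was estimated by log probit from survival of eight mice per dose.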

The test system of assay [3] is Mus musculus. Kind of assay: Compound was evaluated for protective dose against the Escherichia coli vogel lethal infection following sc administration in mouse. It counts as functional. The following applies: read-out: PD50. The essentials: as §2
The target of assay [4] is DNA gyrase (Escherichia coli) (UniProt P0AES6+P0AES4). Kind of assay: Inhibition of DNA gyrase of Escherichia coli H560 cells. The method, boiled down:
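DNA gyrase purified from Escherichia coli H560 cells. Cleavage assay: drug-gyrase-DNA complex denatured, converting closed circular DNA to linear DNA. Linear DNA resolved by gel electrophoresis and stained with ethidium bromide. Value is the minimum drug concentration (µg/mL) giving linear DNA at an intensity relative to oxolinic acid at 10 µg/mL. Aqueous drug stocks made up in 0.1 N NaOH or KOH.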

Assay [5] concerns Mus musculus. The assay can be described thus: Compound was evaluated for protective dose against Streptococcus pneumoniae SV-1 lethal infection following sc administration. It counts as functional. The following applies: read-out: PD50. The method, boiled down: as §1
In assay [6] the test system is Mus musculus. Kind of assay: Compound was evaluated for protective dose against the […] UC-76 lethal infection following sc administration in mouse. The assay is classed as functional. The following applies: read-out: PD50. The essentials:
as §2

Assay [7] deals with Staphylococcus aureus. The assay can be described thus: Compound was tested for inhibition of the […] organism […] UC-76. It counts as functional. The essentials: (§3)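 MICs read in standard microdilution (microtitration) format against a panel of 10 bacterial organisms; values in µg/mL.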
The next assay has as its system Klebsiella pneumoniae. Kind of assay: Compound was tested for inhibition of the gram-negative organism Klebsiella pneumoniae MGH-2. It counts as functional. The method, boiled down: as §3
For another assay, the system named is Enterococcus faecalis. The assay can be described thus: Compound was tested for inhibition of the […] organism Streptococcus faecalis MGH-2. The assay is classed as functional. The essentials: as §3
The next assay concerns Pseudomonas aeruginosa. Kind of assay: Compound was tested for inhibition of the gram-negative organism Pseudomonas aeruginosa UI-18. The assay is classed as functional. The essentials: as §3
Assay [8] concerns Escherichia coli. Kind of assay: Compound was tested for inhibition of the gram-negative organism Escherichia coli H560. It counts as functional. The essentials: as §3
Assay [9] concerns Staphylococcus aureus. The assay can be described thus: Compound was tested for inhibition of the […] organism […] H228. It counts as functional. The method, boiled down: as §3
A further assay relates to Providencia rettgeri. The assay can be described thus: Compound was tested for inhibition of the gram-negative organism Providencia rettgeri H1771. The assay is classed as functional. The method, boiled down: as §3
The test system of assay [10] is Mus musculus. The assay can be described thus: Compound was evaluated for protective dose against the Escherichia coli vogel lethal infection following peroral administration in mouse. It counts as functional. The following applies: po, read-out: PD50. The method, boiled down:
as §2

In a further assay the test system is Streptococcus pyogenes. Kind of assay: Compound was tested for inhibition of the […] organism Streptococcus pyogenes C203. The assay is classed as functional. The method, boiled down: as §3
In the next assay the test system is Enterobacter cloacae. Kind of assay: Compound was tested for inhibition of the gram-negative organism […] HA 2646. The assay is classed as functional.
For assay [11], the system named is Escherichia coli. The assay can be described thus: Compound was tested for inhibition of the gram-negative organism Escherichia coli vogel. The assay is classed as functional. The essentials: as §3

Turning to `O=C(O)c1cn(C2CC2)c2cc(N3CCNCC3)c(F)cc2c1=O` [CIPROFLOXACIN], the ED50 in the assay with Mus musculus [1] is more than 100 mg/kg; in the assay with Mus musculus [2], 9.5 mg/kg; with Mus musculus [3], 0.25 mg/kg; in the assay with Mus musculus [5] it was 18 mg/kg; in the assay on Mus musculus [6], 3 mg/kg; in the assay with Mus musculus [10], 1.2 mg/kg. The compound also gave a Min concentration in [4] of 0.5 µg/mL. Besides, the minimal inhibitory concentration (MIC) with Staphylococcus aureus [7] came to 0.2 µg/mL (≈ 0.604 µM); against Klebsiella pneumoniae, 0.1 µg/mL (≈ 0.302 µM); against Enterococcus faecalis, 0.8 µg/mL (≈ 2.41 µM); in the assay on Pseudomonas aeruginosa, 0.4 µg/mL (≈ 1.21 µM); against Escherichia coli [8], 0.025 µg/mL (≈ 0.0754 µM); in the assay with Staphylococcus aureus [9] it was 3.1 µg/mL (≈ 9.36 µM). The MIC in the assay on Providencia rettgeri came to 0.1 µg/mL (≈ 0.302 µM); with Streptococcus pyogenes, 0.8 µg/mL (≈ 2.41 µM).
As for `CCn1cc(C(=O)O)c(=O)c2cc(F)c(N3CCNCC3)nc21` [ENOXACIN], the ED50 was more than 200 mg/kg in the assay on Mus musculus [1]; 12 mg/kg in the assay on Mus musculus [2]; 2 mg/kg in the assay on Mus musculus [3]; more than 100 mg/kg in the assay with Mus musculus [5]; 10 mg/kg in the assay with Mus musculus [6]; 3 mg/kg in the assay on Mus musculus [10]. This compound also displayed a Min concentration in assay [4] of 5 µg/mL. Moreover, the MIC is 0.2 µg/mL (≈ 0.624 µM) against Enterobacter cloacae; 0.4 µg/mL (≈ 1.25 µM) in the assay with Staphylococcus aureus [7]; 0.2 µg/mL (≈ 0.624 µM) against Klebsiella pneumoniae; 3.1 µg/mL (≈ 9.68 µM) in the assay with Enterococcus faecalis; 1.6 µg/mL (≈ 4.99 µM) with Pseudomonas aeruginosa; 0.1 µg/mL (≈ 0.312 µM) in the assay on Escherichia coli [8]. Besides, the minimum inhibitory concentration (MIC) with Staphylococcus aureus [9] was determined as 1.6 µg/mL (≈ 4.99 µM); against Escherichia coli [11], 0.2 µg/mL (≈ 0.624 µM); with Providencia rettgeri, 0.1 µg/mL (≈ 0.312 µM); against Streptococcus pyogenes it was 12.5 µg/mL (≈ 39 µM).
Regarding `CCn1cc(C(=O)O)c(=O)c2ccc(C)nc21` [NALIDIXIC ACID], the ED50 was more than 100 mg/kg in the assay with Mus musculus [1]; more than 100 mg/kg in the assay on Mus musculus [2]; 26 mg/kg with Mus musculus [3]; more than 100 mg/kg in the assay with Mus musculus [5]; more than 100 mg/kg in the assay with Mus musculus [6]; 45 mg/kg in the assay with Mus musculus [10]. Moreover, the Min concentration in assay [4] is 50 µg/mL. Also, the MIC is 6.3 µg/mL (≈ 27.1 µM) in the assay on Enterobacter cloacae; 25 µg/mL (≈ 108 µM) with Staphylococcus aureus [7]; 6.3 µg/mL (≈ 27.1 µM) against Klebsiella pneumoniae; more than 100 µg/mL in the assay on Enterococcus faecalis; more than 100 µg/mL in the assay on Pseudomonas aeruginosa; 6.3 µg/mL (≈ 27.1 µM) against Escherichia coli [8]. Further, the MIC against Staphylococcus aureus [9] is 100 µg/mL (≈ 431 µM); with Escherichia coli [11], 3.1 µg/mL (≈ 13.3 µM); in the assay with Providencia rettgeri it was 6.3 µg/mL (≈ 27.1 µM); with Streptococcus pyogenes, more than 100 µg/mL.
In the case of `CC1COc2c(N3CCN(C)CC3)c(F)cc3c(=O)c(C(=O)O)cn1c23` (centres undefined) [OFLOXACIN], the ED50 turned out to be 68 mg/kg with Mus musculus [1]; 11 mg/kg with Mus musculus [2]; 0.8 mg/kg in the assay with Mus musculus [3]; 38 mg/kg with Mus musculus [5]; 5 mg/kg in the assay on Mus musculus [6]; 2 mg/kg in the assay with Mus musculus [10]. The Min concentration in assay [4] was 5 µg/mL. In addition, the MIC is 0.1 µg/mL (≈ 0.277 µM) against Enterobacter cloacae; 0.1 µg/mL (≈ 0.277 µM) in the assay with Staphylococcus aureus [7]; 0.1 µg/mL (≈ 0.277 µM) against Klebsiella pneumoniae; 0.8 µg/mL (≈ 2.21 µM) with Enterococcus faecalis; 0.4 µg/mL (≈ 1.11 µM) with Pseudomonas aeruginosa; 0.1 µg/mL (≈ 0.277 µM) in the assay with Escherichia coli [11]. Also, the MIC against Providencia rettgeri was determined as 0.2 µg/mL (≈ 0.553 µM); with Streptococcus pyogenes, 0.8 µg/mL (≈ 2.21 µM).
For `CCn1cc(C(=O)O)c(=O)c2cc3c(cc21)OCO3` [OXOLINIC ACID], the ED50 with Mus musculus [2] was more than 100 mg/kg; with Mus musculus [3], 9 mg/kg; with Mus musculus [6], 63 mg/kg; in the assay with Mus musculus [10] it was 17 mg/kg. This compound also showed a Min concentration in assay [4] of 10 µg/mL. Also, the minimal inhibitory concentration (MIC) was 0.4 µg/mL (≈ 1.53 µM) with Enterobacter cloacae; 0.8 µg/mL (≈ 3.06 µM) against Staphylococcus aureus [7]; 0.2 µg/mL (≈ 0.766 µM) against Klebsiella pneumoniae; 12.5 µg/mL (≈ 47.9 µM) with Enterococcus faecalis; 6.3 µg/mL (≈ 24.1 µM) in the assay with Pseudomonas aeruginosa; 0.2 µg/mL (≈ 0.766 µM) against Escherichia coli [8]. In addition, the minimal inhibitory concentration (MIC) is 1.6 µg/mL (≈ 6.12 µM) against Staphylococcus aureus [9], 0.2 µg/mL (≈ 0.766 µM) in the assay with Escherichia coli [11], 0.1 µg/mL (≈ 0.383 µM) against Providencia rettgeri and more than 100 µg/mL against Streptococcus pyogenes.
As for `CCn1cc(C(=O)O)c(=O)c2cc(F)c(N3CCN(C)CC3)cc21` [PEFLOXACIN], the ED50 amounted to 200 mg/kg in the assay on Mus musculus [1]; 9.5 mg/kg with Mus musculus [2]; 1.6 mg/kg in the assay with Mus musculus [3]; 96 mg/kg in the assay on Mus musculus [5]; 3.7 mg/kg in the assay on Mus musculus [6]; 2.8 mg/kg with Mus musculus [10]. Moreover, the MIC against Staphylococcus aureus [7] is 0.1 µg/mL (≈ 0.3 µM); against Klebsiella pneumoniae it was 0.05 µg/mL (≈ 0.15 µM); in the assay on Enterococcus faecalis, 0.8 µg/mL (≈ 2.4 µM); against Pseudomonas aeruginosa it was 0.4 µg/mL (≈ 1.2 µM); against Escherichia coli [8] it was 0.1 µg/mL (≈ 0.3 µM); against Staphylococcus aureus [9], 0.2 µg/mL (≈ 0.6 µM). For the same compound, the MIC against Escherichia coli [11] was found to be 0.025 µg/mL (≈ 0.075 µM); against Providencia rettgeri, 0.05 µg/mL (≈ 0.15 µM); in the assay with Streptococcus pyogenes, 0.8 µg/mL (≈ 2.4 µM).

For the origin of these results see ChEMBL document CHEMBL1123422, “1-Ethyl-7-[3-[(ethylamino)methyl]-1-pyrrolidinyl]-6,8-difluoro-1,4- dihydro-4-oxo-3-quinoline-carboxylic acid. New quinolone antibacterial with potent gram-positive activity” (1986).
